The values below come from ChEMBL document CHEMBL1139471, “Antitumor polycyclic acridines. 17. Synthesis and pharmaceutical profiles of pentacyclic acridinium salts designed to destabilize telomeric integrity” (J Med Chem, 2005).

Series [1] in a line: Inhibition of telomerase by TRAP assay. Set-up: species or system Homo sapiens.
The nature of series [2]: Growth inhibition of NCI60 cell panel. Type of series: functional. The note with it: Homo sapiens. The essentials:
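NCI 60 human tumor cell panel with a 2-day drug exposure; mean GI50 reported.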

A short description of series [3]: Stability in RPMI tissue culture medium at 37 degC incubated with human MCF7 cells at 0.5 uM after 72 hrs. The following applies: read-out: Stability. It is filed as ADME, cell-based. The gist of the method:
(§1)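 A549 or MCF-7 cells seeded at 5 × 10^5 per flask and attached overnight in RPMI with 10% serum at 37 °C. Medium then replaced with medium containing 0.5 μM drug. Medium sampled in triplicate at 0, 24, 48 and 72 h, deproteinized with acetonitrile. Isocratic C18 HPLC, fluorescence detection ex 483/em 543 nm. Drug peak height given as % of time zero; mean and SD of two flasks.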

The nature of series [4]: Selectivity index, ratio of mean GI50 for NCI60 cell panel to IC50 for telomerase. Type of series: functional, Homo sapiens. The gist of the method:
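Selectivity index calculated as mean GI50 (NCI 60 panel, 2-day exposure) divided by the telomerase IC50 from the TRAP assay.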

Series [5] can be described thus: Stability in RPMI tissue culture medium at 37 degC after 72 hrs. Type of series: ADME. The essentials:
(§2)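 Drug at 10 μM in RPMI containing 10% FBS without cells, held at 37 °C up to 72 h. Monitored by absorbance at λmax and spectrum shape, and by HPLC of aliquots for loss of parent and appearance of new peaks. LC-MS run on the 72 h sample.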

The nature of series [6]: Metabolic stability in Sprague-Dawley rat liver microsomes assessed as drug remaining after 4 hrs.
Series [7] can be described thus: Aqueous solubility at 25 degC. The following applies: water. It is filed as physicochemical.
A further series concerns Liver microsomes. Nature of the series: Metabolic stability in Sprague-Dawley rat liver microsomes at 2 uM after 4 hrs. Type of series: ADME, Microsome. The essentials: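 Pooled male Sprague-Dawley rat liver microsomes (0.5 mg/mL protein) in 100 mM potassium phosphate pH 7.4 with 5 mM MgCl2 and 1 mM NADPH. Drug at 2 μM final, diluted from a DMSO stock, incubated 4 h at 37 °C. Stopped with cold acetonitrile, then reverse-phase C18 HPLC of the parent peak. Controls: P450-null human lymphoblast microsomes for protein binding; DF 203 for microsomal activity.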

Series [8] can be described thus: Stability in RPMI tissue culture medium at 37 degC at 10 uM after 72 hrs. Type of series: ADME. The gist of the method:
as §2

In a further series the test system is A549. Nature of the series: Stability in RPMI tissue culture medium at 37 degC incubated with human A549 cells at 0.5 uM after 72 hrs. It is filed as ADME, cell-based. The note with it: a549, 72 h. The essentials:
as §1

Structures are written as SMILES.

With `COC(=O)CCc1ccc2c(c1)c1cccc3c1c([n+]2C)-c1ccccc1N3C`, the IC50 in series [1] worked out at 3.02 µM.
On to `CC(=O)Nc1ccc2c3cccc4c3c([n+](C)c2c1)-c1ccccc1N4C.[I-]`, for which, in series [1], 0.38 µM corresponded to half-maximal inhibition (IC50). This molecule registered a concentration for 50% growth inhibition (GI50) in series [2] of 12 µM. The remaining at 72 h, 0.5 µM in series [3] turned out to be 43%. Moreover, the Selectivity index in [4] is on record as 31.6. Besides, the Stability entry in series [5] is “Stable”. The remaining at 4 h in [6] was 69%.
On to `CC(=O)OCCCc1cc2c3c([n+](C)c4ccc(CCCOC(C)=O)cc4c3c1)-c1ccccc1N2C.[I-]`, for which half-maximal inhibition in series [1] (IC50) required 3.22 µM. The GI50 in series [2] turned out to be 3.8 µM. The Selectivity index in [4] was 1.2.
For `COS(=O)(=O)[O-].Cc1cc2c3c([n+](C)c4ccc(F)cc4c3c1)-c1cc(F)ccc1N2C`, it took 0.33 µM to reach half-maximal inhibition in [1] (IC50). In series [2], this molecule came in with a GI50 of 13.2 µM. Also, the Selectivity index in [4] is on record as 40. Also, in [5], the Stability result is recorded as “Stable”. The remaining at 4 h in [6] was 81%. In series [7], this molecule displayed a solubility of 5000 µM.
`CN1c2ccccc2-c2c3c1cccc3c1ccccc1[n+]2C.[I-]` returned an IC50 in series [1] of 0.38 µM. In [2], this molecule yielded a GI50 of 1.29 µM. In addition, the Selectivity index in series [4] turned out to be 3.4.
As to `COC(=O)/C=C/c1ccc2c(c1)N(C)c1cc(OC)cc3c1c-2[n+](C)c1ccccc31`, in series [1], the IC50 was over 1 µM. In series [2], this molecule had a GI50 of 4.58 µM.
In the case of `COc1cc2c3c([n+](C)c4ccc(/C=C/C(=O)N5CCOCC5)cc4c3c1)-c1ccccc1N2C`, the GI50 in [2] turned out to be 9.33 µM.
Regarding `CC(=O)OCCCc1ccc2c(c1)N(C)c1cc(CCCOC(C)=O)cc3c1c-2[n+](C)c1ccccc31.[I-]`, in series [1], the IC50 came out at 2.3 µM. In addition, in series [2], halving of growth (GI50) required 3.31 µM. Also, in [4], the Selectivity index stood at 1.45.
In series [1], `CN1c2ccccc2-c2c3c1cccc3c1cc(/C=C/C(=O)N3CCOCC3)ccc1[n+]2C.[I-]` had an IC50 of 0.37 µM. Also, the GI50 in series [2] is 68 µM. In addition, the Selectivity index in [4] stood at 183. The Stability entry in series [5] was “Stable”. The concentration in solution in [7] (solubility) was 1000 µM. In the series with Liver microsomes, this molecule had an Activity of 66%.
For the molecule `CN1c2ccccc2-c2c3c1cc(/C=C/C(=O)N1CCOCC1)cc3c1cc(Cl)ccc1[n+]2C`, it took 12 µM to inhibit growth in series [2] by half (GI50).
The molecule `COc1cc2c3c([n+](C)c4ccccc4c3c1)-c1ccc(/C=C/C(=O)N3CCOCC3)cc1N2C.[I-]` had an IC50 in series [1] of 2.18 µM. In [2], this molecule yielded a 50% growth inhibitory concentration (GI50) of 43.7 µM. In [4], the Selectivity index is on record as 2.
As for `COc1cc2c3c([n+](C)c4ccccc4c3c1)-c1ccc(/C=C/C(=O)N3CCN(C(C)=O)CC3)cc1N2C`, it took 93.3 µM to inhibit growth in series [2] by half (GI50).
Turning to `COC(=O)/C=C/c1ccc2c(c1)c1cccc3c1c([n+]2C)-c1ccccc1N3C`, the IC50 in [1] was determined as 0.2 µM.
In series [1], `COS(=O)(=O)[O-].Cc1ccc2c(c1)-c1c3c(cc(C)cc3c3cc(C)ccc3[n+]1C)N2C` yielded an IC50 of 0.25 µM. In [2], this molecule came in with a GI50 of 0.41 µM. Also, in series [4], the Selectivity index is listed as 1.8.
As to `CC(=O)OCCCc1cc2c3c([n+](C)c4ccc(/C=C/C(=O)N5CCOCC5)cc4c3c1)-c1ccccc1N2C.[I-]`, in series [1], inhibition was half-maximal at 0.38 µM (IC50). The GI50 in series [2] came out at 27.5 µM. For the same molecule, the Selectivity index in [4] is 72.4. In addition, the Activity entry (in series [8]; with A549) was “Not Active” throughout.
